# Assay outcomes as filed in PubChem BioAssay.
# The list is not random: actives were taken first. Their share in the collection is about 3.3%.
# Granule exo inh: lytic granule exocytosis inhibition; 360,000 compounds, 0.66% hits; TALL-104 LAMP-1 surface exposure, flow cytometry; cells stimulated with thapsigargin and PMA; inhibition, % at 10 µM;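 active = inhibition above about 55%, limit read from the data; inconclusive = no clear call, values can overlap the other calls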
# CendR NRP1 mod: NRP-1/CendR interaction modulation; O14786; FAM-RPARPAR peptide binding to NRP-1, fluorescence polarization; inhibition, % at 25 µM; 360,000 compounds, 0.85% hits; AID 602438;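 active = inhibition or corrected inhibition above about 18%, plus a signal ratio from 0.5 to 1.5, limit read from the data, passing the limit was not always enough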
# Myeloid diff MLP: compounds promoting myeloid differentiation; 360,000 compounds, 1% hits; AID 624256; ER-HoxA9 myeloid progenitors, lysozyme-GFP differentiation, flow cytometry; calls only at 10 µM;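 active = normalized GFP-positive differentiation at or above the plate's own cutoff, the solvent-only control mean plus 3 SD; inconclusive = no clear call, values can overlap the other calls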;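 also: cells exposed to compound for four days before flow analysis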
# ABCB6 inh 2: blocks the human ABCB6 transporter; Q9NP58; K562-ABCB6 porphyrin accumulation, flow cytometry, 1 h; stronger effect = lower value; fluorescence ratio to DMSO, % at 10 µM; 360,000 compounds, 0.19% hits; AID 602162;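 active = fluorescence ratio to DMSO below 75%, the collection mean minus 3 SD; inconclusive = too few cells collected in the well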;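 also: signal is porphyrin accumulated inside mitochondria; 100% equals median channel fluorescence of DMSO control wells; lower ratio means ABCB6 inhibition with less porphyrin fluorescence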
# Arrestin-AP2 inh: blocks beta-arrestin peptide binding to AP2 adaptin; 340,000 compounds, 0.31% hits; inhibition, % at 10 µM; FITC-arrestin peptide / GST-AP2 beads, flow cytometry; AP2 beta2 appendage carries R879A mutation;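 active = inhibition above a set limit, near 3 SD of compounds lacking own fluorescence, cut at about 54% in these data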;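 also: plate controls were DMSO wells for no effect and 5 µM unlabelled arrestin peptide for full effect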
#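 Assay system: GST-AP2 R879A bound to glutathione beads, E. coli-expressed; Medium: PBS with 0.05% Tween 20 and 0.1% BSA; Also added: fluorescein-tagged arrestin peptide at 50 nM final; Timing: 12 min plus 1 h, RT; Measured by: flow cytometry, FL1 (488/535 nm); Evaluation: percent drop in bead-associated FITC signal.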
# ATG4B inh: blocks human ATG4B protease cleavage of LC3 substrate | AID 504462 | 340,000 compounds, 0.51% hits | ATG4B cleavage of LC3-PLA2, NBD-HPC fluorescence, 1 h | Q9Y4P1 | inhibition, % at 8.33 µM; in the data active = inhibition above about 40%
# ABCB6 blocker 1: inhibitors of human ABC transporter ABCB6 | K562-ABCB6 porphyrin accumulation, flow cytometry, 1 h; stronger effect = lower value | shares compounds with ABCB6 inh 2 | AID 602430 | ratio response (% of DMSO), % at 10 µM | 700 tested, under 10 active;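 active = repeat-averaged ratio response below 75% of DMSO, the collection mean minus 3 SD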;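 also: median porphyrin fluorescence at 575 nm with 488 nm excitation from mitochondria; lower ratio means less porphyrin signal so ABCB6 inhibition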
# * = called active by the depositor; i = inactive; ? = inconclusive; · = no result given.
SMILES,Granule exo inh,CendR NRP1 mod,Myeloid diff MLP,ABCB6 inh 2,Arrestin-AP2 inh,ATG4B inh,ABCB6 blocker 1
O=C(O)CCC1C(=O)NC(=O)CC1c1ccccc1 (centres undefined),4,12,i,104,·,·,·
CC(C)c1ccc([N+](=O)[O-])cc1S(=O)(=O)N1CCN(C)CC1,-3,-2,i,72*,0,-2,98
c1ccc(-c2csc3ncnc(NCCCN4CCOCC4)c23)cc1,-3,-8,i,103,3,4,·
CCCCCCC(=O)N(O)C1CC(=O)N(c2ccc(C)cc2)C1=O (centres undefined),24,9,i,99,6,-6,·
Cc1ccc(F)c(S(=O)(=O)NC(=O)C2(C)CCN2C(=O)C2(c3ccc(Cl)cc3)CC2)c1 (centres undefined),-2,6,i,975,·,·,99
CCCCN(C(=O)c1ccc(C)cc1)c1c(N)n(CCC)c(=O)[nH]c1=O,-6,6,i,96,-7,-11,·
O=C(NCc1cccc(Cl)c1)c1ccc2ccccc2n1,9,0,i,70*,9,5,99
C/C(=N\N=C(/N)SC1CC(=O)N(c2cccc(Cl)c2)C1=O)c1cccs1 (centres undefined),4,5,i,98,-6,12,·
Cc1ccccc1CSCCNS(C)(=O)=O,2,-8,i,44*,37,16,105
CC1(C(=O)NS(=O)(=O)c2ccccc2)CCN1C(=O)C1(c2ccc(Cl)cc2)CC1 (centres undefined),14,-3,i,71*,·,·,102
Cn1cnnc1SCC(=O)Nc1ccc2nc(SCc3ccccc3F)sc2c1,0,-11,i,93,7,-5,·
CC(C)(C)CN1CCC(Oc2cccc(C(=O)N3CCNC(=O)C3(C)C)c2)CC1,1,1,i,14*,-17,12,102
O=C(c1ccc(COc2ccccc2Br)o1)N1N=C(C(F)F)CC1(O)C(F)F (centres undefined),-3,2,i,96,3,22,101
COc1ccc(NC(=O)Cc2ccc(Cl)cc2)cc1NC(=O)c1ccco1,-1,-9,i,60*,14,-2,96
CN(C)CC1CC/C(=C\c2ccc(O)cc2)C1=O (centres undefined),1,0,?,97,-3,-9,·
COc1cc(/C=C(/C#N)c2nc3ccccc3[nH]2)ccc1OCC(=O)Nc1ccccc1C,4,-30,i,89,2,1,·
COc1cccc(NS(=O)(=O)c2c(C(=O)N3CCCCCC3)c(C)n(C)c2C)c1,-4,6,i,96,0,-3,·
O=C(c1cccs1)N1CCC(c2nc3c(nnn3Cc3cccc(Cl)c3)c(=O)[nH]2)CC1,10,-6,i,101,7,7,99
O=C(CN1CCCCC1)Nc1cccc(Br)c1,-6,6,i,69*,16,-9,98
C[C@H](CO)N1C[C@H](C)[C@@H](CN(C)Cc2ccc3c(c2)OCO3)Oc2ccc(NC(=O)Cn3cnnn3)cc2C1=O,-8,-8,i,101,1,-8,·
O=C(Nc1ccc([N+](=O)[O-])cc1)c1ccc(S(=O)(=O)N2CCCC2)cc1,-10,0,i,73*,-1,-2,100
CCC(C)NC(=O)C1CCN(S(=O)(=O)c2ccc(Br)s2)CC1 (centres undefined),2,-6,i,101,3,3,·
CC(=O)Nc1ccc(NC(=O)[C@H](C)NC(=O)c2ccco2)cc1,-2,11,i,64*,-3,-4,98
O=Cc1cccn1-c1nccc(-c2ccco2)n1,-5,-4,i,95,-16,4,·
CN1C(=O)C(C)(C)N(C(=O)c2cccc([N+](=O)[O-])c2)c2ccccc21,0,0,i,96,8,-4,·
SMILES,Granule exo inh,CendR NRP1 mod,Myeloid diff MLP,ABCB6 inh 2,Arrestin-AP2 inh,ATG4B inh,ABCB6 blocker 1
CC(OC(=O)c1cccc(S(=O)(=O)N(C)C)c1)C(=O)NCC(=O)Nc1ccc(F)c(F)c1F (centres undefined),-1,10,i,100,12,-4,·
CCOC(=O)N1CCN(CC(=O)Nc2ccc(C)cc2)CC1,6,-8,i,72*,-11,-15,96
CC1(C(=O)NS(=O)(=O)c2ccc(Cl)cc2)CCN1C(=O)C1(c2ccc(Cl)cc2)CCC1 (centres undefined),3,0,i,97,·,·,99
NC(=O)C(c1ccc(Cl)cc1)c1ccc(Sc2ccccc2)nn1 (centres undefined),0,4,i,73*,9,-17,97
COc1cc2[nH]c(=S)nc(NC3CCCCCC3)c2cc1OC,-1,10,i,73*,-3,-11,99
COc1cc(C(=O)NNC2=NC(C)(C)Cc3cc(C)c(C)cc32)cc(OC)c1OC,-1,-1,i,96,-1,4,·
COc1ccc(OC)c(S(=O)(=O)NC(=O)C2(C)CCN2C(=O)Cc2ccccc2Cl)c1 (centres undefined),1,2,i,97,·,·,98
COc1ccc(CCNS(=O)(=O)c2cn(C)nc2C)cc1OC,-3,-7,i,101,11,-10,·
Cc1ccc(S(=O)(=O)N(C)C)cc1NC(=O)C(C)OC(=O)/C=C/c1cccs1 (centres undefined),-7,-5,i,100,-17,5,·
CCCCn1nnnc1C1(C)CCC(=O)N1Cc1ccc(OC)cc1 (centres undefined),-7,-2,i,101,·,·,·
O=C(O)C(Cc1ccc(Cl)cc1)NS(=O)(=O)c1ccc(Cl)cc1 (centres undefined),1,0,i,49*,1,-7,102
O=C1CCCN1C(=O)CSc1nnnn1-c1cccc(F)c1,-8,0,i,98,-2,0,·
CC1(C(=O)Nc2cccnc2)Cc2c(-c3cccc(C(F)(F)F)c3)ccnc2O1 (centres undefined),1,-2,i,94,·,·,97
Cc1ccccc1S(=O)(=O)NC(=O)C1(C)CCN1C(=O)C1(c2ccccc2)CC1 (centres undefined),-3,-8,i,102,·,·,101
COc1ccc(S(=O)(=O)N(Cc2nc3ccccc3c(=O)[nH]2)C2CCCC2)cc1,-1,4,i,68*,-13,-12,101
CN(C)C1CN(Cc2cn(Cc3cccc(C(F)(F)F)c3)nn2)S(=O)(=O)C1 (centres undefined),0,-6,i,97,·,·,·
CS(=O)(=O)Nc1ccccc1-c1cccc2nccn12,-6,-8,i,68*,·,·,100
COc1ccc(C(=O)O/N=C(\N)c2ccc(OC)c(OC)c2)c(OC)c1,3,5,i,103,2,-7,·
Cc1ccc(C(C)NC(=O)c2c(-c3ccccc3)noc2C)cc1C (centres undefined),-1,-1,i,95,-6,-7,·
